# The source made the active and inactive calls. No cut-off for these calls is given here.
# Key:
# [1] = Cytotoxic activity against mouse 32D Bcr-abl negative cells
# [2] = Cytotoxic activity against mouse 32D cells transfected with p210 Bcr-abl; type: cell-based
# [3] = target: Tyrosine-protein kinase ABL1 (Homo sapiens) (UniProt P00519); assay: Binding affinity to phosphorylated human recombinant abl
# Method in brief: (§1)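 Recombinant human abl (1 μg), either Src-phosphorylated or tyrosine phosphatase-treated, incubated 1 h at 4 °C with immobilized GNF-3 resin; after five washes bound protein eluted by boiling in Laemmli buffer and detected by SDS-PAGE/anti-abl immunoblot. Immobilized methyl analogue used as control matrix.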
# [4] = target: Tyrosine-protein kinase ABL1 (Homo sapiens) (UniProt P00519); assay: Binding affinity to dephosphorylated human recombinant abl; method in brief: as §1
# [5] = target: Tyrosine-protein kinase ABL1 (Homo sapiens) (UniProt P00519); assay: Displacement of abl from GNF2 resin using affinity chromatography at 1000 uM by competition binding assay
# Tyrosine-protein kinase ABL1 (Homo sapiens), sequence (P00519 whole entry): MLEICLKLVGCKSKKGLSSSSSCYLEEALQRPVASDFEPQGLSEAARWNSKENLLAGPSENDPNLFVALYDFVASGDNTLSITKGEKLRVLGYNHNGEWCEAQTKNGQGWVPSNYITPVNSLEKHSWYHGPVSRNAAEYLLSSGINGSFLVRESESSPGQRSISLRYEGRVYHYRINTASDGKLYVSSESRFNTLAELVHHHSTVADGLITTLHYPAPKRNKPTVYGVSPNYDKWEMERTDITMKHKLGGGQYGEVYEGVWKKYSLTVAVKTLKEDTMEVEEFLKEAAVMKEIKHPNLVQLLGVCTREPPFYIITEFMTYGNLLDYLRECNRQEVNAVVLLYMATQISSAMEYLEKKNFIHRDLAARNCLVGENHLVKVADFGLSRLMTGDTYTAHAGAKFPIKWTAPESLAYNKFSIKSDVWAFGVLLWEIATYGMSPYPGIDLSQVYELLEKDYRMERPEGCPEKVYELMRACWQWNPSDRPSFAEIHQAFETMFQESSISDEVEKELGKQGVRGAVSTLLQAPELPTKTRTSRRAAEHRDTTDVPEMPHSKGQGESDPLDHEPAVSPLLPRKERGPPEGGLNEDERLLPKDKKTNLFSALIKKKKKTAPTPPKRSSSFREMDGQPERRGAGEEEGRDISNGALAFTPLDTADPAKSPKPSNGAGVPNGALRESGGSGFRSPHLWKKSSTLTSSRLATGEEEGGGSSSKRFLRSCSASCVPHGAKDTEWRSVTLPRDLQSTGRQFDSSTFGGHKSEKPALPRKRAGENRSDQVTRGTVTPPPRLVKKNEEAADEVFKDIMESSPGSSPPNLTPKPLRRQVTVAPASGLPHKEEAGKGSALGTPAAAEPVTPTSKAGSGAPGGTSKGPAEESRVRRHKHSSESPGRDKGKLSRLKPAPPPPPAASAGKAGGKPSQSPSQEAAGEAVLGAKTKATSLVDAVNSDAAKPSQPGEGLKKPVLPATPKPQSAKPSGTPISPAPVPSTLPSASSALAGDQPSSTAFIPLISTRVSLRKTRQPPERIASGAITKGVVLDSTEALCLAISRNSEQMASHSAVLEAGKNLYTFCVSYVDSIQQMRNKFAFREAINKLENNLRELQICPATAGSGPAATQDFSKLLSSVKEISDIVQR
smiles,measurement,setting,value
FC(F)(F)Oc1ccc(Nc2cc(NCCN3CCOCC3)ncn2)cc1,IC50,[1],> 40 µM
same,IC50,[2],0.4 µM
NCCOCCOCCOCCOCCOCCNC(=O)c1cccc(-c2cc(Nc3ccc(OC(F)(F)F)cc3)ncn2)c1,Activity,[3],Active
same,Activity,[4],Active
Nc1ncnc2c1ncn2[C@@H]1O[C@H](COP(=O)(O)OP(=O)(O)OP(=O)(O)O)[C@@H](O)[C@H]1O,Activity,[5],Active
